Screens from PubChem BioAssay.
A selection: hits, their analogues and other compounds. The true share with any hit is near 1.7%.
M5 PAM = human M5 muscarinic receptor positive allosteric modulators, primary screen, CHO-K1 cells, Fluo-8 calcium fluorescence; hit rate 0.3% among 360,000; Muscarinic acetylcholine receptor M5 (Homo sapiens), P08912; AID 624038, 2012; CHO-K1 hM5, ACh EC20 PAM; 0% = ACh EC20, 100% = ACh EC100; activation, % at 3 µM;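 active = activation above the run cutoff, the mean activation of all test compounds plus 3 SD, cut at about 18% in these data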
Target sequence (P08912 whole entry, looked up): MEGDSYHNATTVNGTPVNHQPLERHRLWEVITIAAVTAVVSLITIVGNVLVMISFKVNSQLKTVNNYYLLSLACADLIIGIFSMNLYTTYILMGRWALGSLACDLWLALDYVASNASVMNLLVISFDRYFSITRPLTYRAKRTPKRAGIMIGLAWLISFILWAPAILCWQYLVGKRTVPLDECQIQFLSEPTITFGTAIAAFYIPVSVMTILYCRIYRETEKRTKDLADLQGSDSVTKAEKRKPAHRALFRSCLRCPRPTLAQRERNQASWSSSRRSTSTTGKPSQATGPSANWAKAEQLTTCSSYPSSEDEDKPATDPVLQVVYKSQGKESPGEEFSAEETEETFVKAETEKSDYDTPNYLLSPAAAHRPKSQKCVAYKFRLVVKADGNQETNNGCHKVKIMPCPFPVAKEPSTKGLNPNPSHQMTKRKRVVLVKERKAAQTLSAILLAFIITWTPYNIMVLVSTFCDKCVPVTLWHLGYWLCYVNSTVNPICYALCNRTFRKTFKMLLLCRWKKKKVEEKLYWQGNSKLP
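Probe or stimulus: acetylcholine, EC20 level; Assay system: human M5 receptor in CHO-K1 cells; Schedule: compound preincubation 140 s before EC20 acetylcholine addition; Technique: intracellular calcium via Fluo-8 fluorescence; Dosing: single-point, 3 µM nominal; Read-out basis: percent activation from peak-over-basal fluorescence ratio, scaled EC20-to-EC100 acetylcholine; Repeats: one well per compound, no replicates.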
CHO-K1 Ca PAM = nonselective calcium activators in parental CHO-K1 cells, primary screen, counter-screen for M1 PAM project, cell-based, Fluo-8 calcium fluorescence, full deck, 1536-well; ATP EC20; 0% at ATP EC20, 100% at ATP max; activation, % at 3 µM; hit rate 0.02% among 360,000; AID 602247, 2012;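 active = activation above the run cutoff, the mean activation of all test compounds plus 3 SD, cut at about 40% in these data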;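 note: peak over basal fluorescence ratio in a 140 s read after ATP addition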
CHRM5 agonist = human M5 muscarinic receptor agonists, primary screen, CHO-K1 cells, Fluo-8 calcium fluorescence; CHO-K1 hM5 cells; 0% DMSO wells, 100% maximal acetylcholine response; activation, % at 3 µM; hit rate 0.19% among 360,000;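 active = activation above the run's mean over test compounds plus 3 SD, cut at about 23% in these data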;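 note: signal is peak over basal fluorescence ratio across the kinetic read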
CHO-K1 Ca antag = nonselective inhibitor or artifact in parental CHO-K1 cells | hit rate 0.6% among 360,000 | AID 602250 | ATP-induced calcium, Fluo-8 fluorescence | inhibition, % at 3 µM;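 active = inhibition above a per-plate cutoff, the plate's mean sample inhibition plus 3 SD, cut at about 24% in these data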;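 note: 0% = DMSO plus EC80 ATP and 100% = DMSO alone without ATP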
M5 antag = human M5 muscarinic receptor antagonists, primary screen, CHO cells, Fluo-8 calcium fluorescence; Muscarinic acetylcholine receptor M5 (Homo sapiens), P08912; CHO-hM5 cells, ACh EC80; inhibition, % at 3 µM; hit rate 0.59% among 360,000;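 active = inhibition above a per-plate cutoff, the mean of that plate's test compounds plus 3 SD, cut at about 27% in these data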;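 note: 0% = acetylcholine EC80 with DMSO and 100% = DMSO without agonist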
M1 ag parental = counter-screen for M1 agonists: effect in parental CHO-K1 cells | hit rate 0.48% among 360,000 | activation, % at 3 µM | AID 602248, 2012 | Fluo-8 calcium fluorescence; scaled to maximal ATP response, vehicle zero; in the data active = activation above about 15%;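 note: untransfected CHO-K1 host cells lacking M1 receptor as counterscreen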
Starred values were filed as active, the others as inactive.

SMILES	M5 PAM	CHO-K1 Ca PAM	CHRM5 agonist	CHO-K1 Ca antag	M5 antag	M1 ag parental
O=C(c1ccncc1)N(Cc1ccccc1)Cc1nc2ccccc2c(=O)[nH]1	29.1*	26.4	6.5	-9.9	-3.3	1.2
COC(=O)c1cncc(O)c1	-3.5	-3.5	-1.4	-3.6	-3.0	-0.6
Cc1c(N=Cc2nc3ccccc3[nH]2)c(=O)n(-c2ccccc2)n1C	-7.0	-6.3	-0.5	31.4*	3.0	-0.2
O=C(c1ccccc1Sc1ccc([N+](=O)[O-])cc1Cl)N1CCOCC1	-1.5	5.7	-1.9	3.1	2.6	0.2
Cc1c(Cl)cccc1NC(=O)Cn1c(CCC(=O)O)ccc1-c1ccc(Cl)cc1	-2.5	5.0	-4.3	-13.6	3.6	-0.3
COc1ccc(CCNc2ncnc3sccc23)cc1OC	-29.6	-4.5	6.0	33.5*	47.9*	17.4*
COc1ccc(/C=C/C(=O)c2cc(F)ccc2OC(=O)c2ccc(OC)c(OC)c2)cc1OC	-3.6	15.0	-1.4	1.6	14.9	3.7
COCCNC(=O)c1ccc(-c2csc(C)n2)cc1	-2.8	8.2	2.5	-16.4	13.7	2.8
COc1ccc(OC)c(NC(=O)Nc2ccc3[nH]ccc3c2)c1	0.7	-8.1	0.0	58.9*	-0.1	-0.7
C=CCNC(=S)N(Cc1ccccc1)Cc1ccccc1	-3.5	22.1	-7.6	-6.8	-3.9	0.4
O=S(=O)(NCc1ccccc1)c1ccc(S(=O)(=O)N(Cc2cccs2)CC2CCCO2)cc1 (stereo unspecified)	-4.4	-7.0	-0.3	27.8*	-0.8	0.0
CCCN(CC(=O)Nc1cc(Cl)ccc1Cl)C(=O)/C=C/c1cc(OC)ccc1OC	-26.2	13.8	-8.2	-17.6	8.7	-0.2
Cc1onc(-c2ccccc2)c1C(=O)NC(=S)NNC(=O)c1ccccc1O	-16.5	-13.0	19.8	13.2	-0.6	77.0*
O=C(Cn1c2c(c(=O)n3ncnc13)CCC2)N/N=C/c1cccs1	6.9	13.9	1.4	-11.7	-1.5	0.3
CC(C)(C)c1cc(=O)[nH]c(SCc2ccccc2Cl)n1	-7.2	-1.0	-0.8	-8.4	5.5	-0.1
CC(C)(C)NC(=O)CSc1nnc(-c2ccncc2)o1	5.4	1.4	2.7	24.7*	4.6	-0.2
CN(C)S(=O)(=O)c1cccc(-c2nn(-c3ccccc3)cc2/C=C(\C#N)c2nc3ccccc3[nH]2)c1	-5.0	-10.6	-1.3	24.3*	3.4	0.1
COc1ccccc1N=C1NC(=O)/C(=C/c2ccc(N(C)C)cc2)S1	-14.9	-0.5	51.4*	28.9*	36.0*	32.3*
Cc1ccc(-c2nc(CS(=O)CC(=O)NCc3ccc4c(c3)OCO4)c(C)o2)cc1 (stereo unspecified)	-6.4	18.7	-1.6	-8.8	0.1	-0.7
CCN(C(=O)c1ccc(NC(=O)Cc2ccccc2)cc1)c1ccccc1	-4.0	-21.1	6.8	10.5	-6.5	15.9*
Cc1ccc(Cc2c(-c3ccc(F)cc3)nc3c(Cl)cc(C(F)(F)F)cn23)cc1	0.1	4.6	2.7	-16.5	0.5	0.4
CC1CCCN(C(=S)Nc2ccc(S(=O)(=O)N3CCCCC3)cc2)C1 (stereo unspecified)	-1.4	20.6	-3.2	-7.5	15.5	5.0
COC(=O)C(NC(=O)C(NC(=O)C1CCC(C)CC1)C(C)C)C(C)C (stereo unspecified)	3.3	-11.6	-3.1	-0.5	-7.6	-0.2
COc1ccc(C2C(C#N)=C(N)Oc3cc(O)ccc32)cc1C (stereo unspecified)	-6.3	-9.3	24.5*	7.1	7.3	4.3
O=C(COC(=O)c1ccc(Cl)c(S(=O)(=O)N2CCCCC2)c1)NCCc1ccccc1	-2.1	-24.0	-1.2	25.0*	10.7	-0.2
SMILES	M5 PAM	CHO-K1 Ca PAM	CHRM5 agonist	CHO-K1 Ca antag	M5 antag	M1 ag parental
CCCCC(=O)NC(=S)NNC(=O)c1ccc(OC)cc1	-4.6	-1.8	12.8	-0.1	1.6	31.3*
COc1cc(C(=O)C(=O)c2ccc(O)c(OC)c2)ccc1O	-2.0	10.6	-1.7	-7.8	8.4	0.3
CC(C)(C)c1ccc(OCCCNCc2ccccc2)cc1	-5.4	13.1	1.1	1.2	2.4	3.0
Cc1cccc(-c2ncc(CN3CCN(C4CCCC4)C(CCO)C3)cn2)c1 (stereo unspecified)	6.1	29.6	-8.4	-20.1	-16.0	1.1
CC(OC(=O)c1ccc(-n2cnnn2)cc1)C(=O)N(C)c1ccccc1 (stereo unspecified)	1.3	5.5	1.1	-11.2	-1.8	1.7
O=C(Nc1cccc(CNCCc2c[nH]c3ccccc23)c1)c1ccccc1Cl	-2.1	3.9	2.9	3.3	4.1	26.8*
C=CCOc1ccc(/C=C/C(=O)OCC(=O)N(C)CC(=O)Nc2ccccc2Cl)cc1	-0.8	-14.3	-3.2	24.3*	7.5	2.1
CCc1nc(NCCCN2CCOCC2)c2oc3ccccc3c2n1	-11.3	11.1	-3.2	-6.9	5.1	0.3
CC(C)CCc1noc(CN(C)CCC2CCOCC2)n1	16.1	8.4	3.1	-2.7	-7.6	0.0
Cc1ccc([N+](=O)[O-])cc1NC(=O)Nc1cccc(F)c1	-16.8	-22.2	9.8	25.7*	30.4*	13.1
Cc1ccc(C(=O)NCc2ccc3c(c2)OCO3)cc1Cl	1.1	-18.7	-6.8	24.4*	10.5	0.1
CCOc1ccccc1C(=O)N1CCC(n2nnc3cc(C(F)(F)F)ccc32)CC1	-5.1	11.2	3.1	0.1	3.8	3.2
CCCn1cc(SCC(=O)Nc2ccc3c(c2)OCO3)c2ccccc21	-19.5	21.1	28.5*	-1.1	5.4	1.8
N#C/C(=C\c1ccc(N2CCOCC2)o1)C(=O)NCCc1ccccc1	-22.9	-7.3	47.0*	14.5	16.1	23.2*
C[N+]1(CCOC(=O)C2(c3ccccc3)CCCC2)CCCCC1	-17.3	13.2	-7.8	-8.7	97.9*	0.2
COc1ccc(CCNC(=O)CCC(=O)N2CCN(S(=O)(=O)c3ccc(Cl)cc3)CC2)cc1OC	5.0	8.2	-8.0	-9.0	-9.4	0.8
NC(=O)[C@@H]1CCOc2c(I)cc([N+](=O)[O-])cc2C(=O)N[C@@H](CO)C(=O)NCC(=O)N1	21.4*	-14.4	2.5	-4.8	0.3	-0.2
C=CCn1c(SCc2ccc(C(=O)Nc3nccs3)cc2)nnc1-c1ccc(C)c(Cl)c1	-16.1	-6.4	0.8	21.3	26.9*	8.6
CCOC(=O)C1CCCN(C(=O)COc2ccccc2O)C1 (stereo unspecified)	-28.6	18.4	49.5*	-10.9	2.7	0.4
O=c1ccnc(SCc2ccccc2Cl)[nH]1	-0.8	-8.5	0.3	27.8*	-5.9	-0.1
COc1ccccc1N1CCN(c2nc(-c3ccccc3)cc(C(F)(F)F)n2)CC1	26.8*	12.9	-0.7	-10.5	-20.2	0.8
NC(=O)CC[C@@H]1NC(=O)[C@H](CO)NC(=O)c2cc([N+](=O)[O-])cc(I)c2OCC[C@@H](C(N)=O)NC1=O	1.8	7.5	5.0	-8.4	-3.5	0.7
